Screening results from PubChem.
Only some compounds are listed: those with a hit (about 3.7% of all), similar ones and a draw of the others.
TAAR1 antagonist: human TAAR1 antagonism; Q96RJ0; CHO RD-HGA16 TAAR1, Fluo-8 calcium fluorescence, antagonist; inhibition, % at 3 µM; hit rate 1.5% among 360,000;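 active = inhibition above a per-plate cutoff, the mean inhibition of test compounds on that plate plus 3 SD, cut at about 49% in these data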
Target sequence (Q96RJ0 whole entry, looked up): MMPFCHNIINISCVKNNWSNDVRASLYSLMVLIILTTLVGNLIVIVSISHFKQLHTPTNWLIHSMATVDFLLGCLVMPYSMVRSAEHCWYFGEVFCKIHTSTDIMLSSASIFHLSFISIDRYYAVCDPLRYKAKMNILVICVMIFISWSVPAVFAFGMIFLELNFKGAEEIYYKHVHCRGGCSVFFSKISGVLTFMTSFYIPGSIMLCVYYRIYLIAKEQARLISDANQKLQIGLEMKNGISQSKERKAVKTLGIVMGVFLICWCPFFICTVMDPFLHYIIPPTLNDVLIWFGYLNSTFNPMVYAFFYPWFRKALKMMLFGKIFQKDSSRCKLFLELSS
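Test system – hTAAR1-expressing CHO RD-HGA16 cells, Gα16-coupled · Reagent – β-PEA at EC80 concentration, post-compound challenge · Compound dosing – 3 µM, single point · Timing – 140 s kinetic read after compound, 140 s after agonist · Detection – Fluo-8 intracellular calcium dye fluorescence, real-time kinetic reads · Control set – DMSO and EC80 PEA controls · Repeats – n of 1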
rCAG RNA binder: r(CAG) repeat RNA binding | TO-PRO-1 dye displacement fluorescence | inhibition, % at 3 µM | hit rate 1.3% among 370,000 | AID 651821;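 active = inhibition above the plate cutoff, the mean of all test compounds on that plate plus 3 SD, cut at about 35% in these data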;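 note: higher means more dye released from RNA so lower well fluorescence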
HCV core dimer: HCV core protein dimerization inhibition. AID 1899. TR-FRET GST/Flag-core106 dimerization, 1536-well. hit rate 0.33% among 300,000. inhibition, % at 5 µM;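 active = inhibition above the mean of all tested compounds plus 3 SD, set per screening campaign, cut at about 45% in these data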
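assay system = GST-tagged and Flag-tagged HCV core protein residues 1-106 | controls = unlabelled core106 and no-GST-core106 wells | incubation = compound-protein-antibody incubation 4 h at 22.5 °C | probe or stimulus = Eu donor and XL665 acceptor anti-tag antibodies | read-out = % inhibition based on acceptor/donor emission ratio | signal = TR-FRET 671 and 617 nm emission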
NS3 helicase inh: inhibitors of Hepatitis C virus NS3 helicase; NS3 helicase DNA unwinding, Cy5 molecular beacon fluorescence; inhibition, % at 10.9 µM; hit rate 0.56% among 290,000; AID 1800;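 active = inhibition above the mean of all tested compounds plus 3 SD, set per campaign, cut at about 35% in these data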
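Assay system: hepatitis C virus NS3 helicase domain fragment enzyme. Also added: annealed dual-labelled DNA beacon duplex, ATP-started. Timing: 1 h reaction at 25 °C, ATP-initiated. Technique: Cy5 fluorescence at 0 and 60 min, beacon hairpin quenching. Evaluation: % inhibition of unwinding. Replication: one well per compound.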
TAAR1 agonist: human TAAR1 agonism | activation, % at 3 µM | CHO RD-HGA16 TAAR1, Fluo-8 calcium fluorescence; vehicle wells 0%, saturating PEA agonist 100% | AID 624467 | hit rate 0.99% among 360,000;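 active = activation above the mean activation of all test compounds in the run plus 3 SD, cut at about 38% in these data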
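System: CHO RD-HGA16 cells carrying human TAAR1 plus Gα16; Incubation: 17-24 h seeding, 75 min 37 °C dye, 30 min RT; Measured by: Fluo-8 fluorescence, 5 s baseline then 140 s kinetic read; Control set: DMSO and PEA EC100; Replication: single well for each compound.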
rCAG binder conf: r(CAG) RNA repeat binding, confirmation; shares compounds with rCAG RNA binder; TO-PRO-1 dye displacement fluorescence; inhibition, % at 3 µM; hit rate 70% among 4,300;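 active = inhibition above a per-plate cutoff, the mean inhibition of sample wells plus 3 SD, cut at about 35% in these data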;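 note: loss of TO-PRO-1 fluorescence as compound displaces dye from 1x1 AA loop RNA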
DNA CAG counter: disrupts DNA CAG TO-PRO-1 complex, flagging rCAG hits; shares compounds with rCAG RNA binder; d(CAG) DNA oligo TO-PRO-1 dye displacement, fluorescence; inhibition, % at 3 µM; hit rate 94% among 4,300;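 active = inhibition above its plate's cutoff, the mean test-well inhibition plus 3 SD, cut at about 4.8% in these data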;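 note: hits displace the dye from DNA and so lower well fluorescence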
DNA CAG DR: disrupts DNA CAG TO-PRO-1 complex in dose response | shares compounds with rCAG RNA binder | DNA CAG/GTC duplex TO-PRO-1 dye displacement fluorescence | IC50, µM | hit rate 20% among 250 | AID 686960; in the data active = IC50 below about 10 µM
Hits are given with their value; – = inactive; · = no result given.

SMILES	TAAR1 antagonist	rCAG RNA binder	HCV core dimer	NS3 helicase inh	TAAR1 agonist	rCAG binder conf	DNA CAG counter	others
CC(C)c1c(C(=O)N/N=C/c2cccnc2)nnn1-c1nonc1N	–	–	–	–	–	·	·
Nc1c(C(=O)Nc2ccc(S(=O)(=O)N3CCCC3)cc2)sc2nc3cc4c(cc3cc12)CCC4	–	38.1	–	–	–	–	16.4
Cc1ccc(NC(=O)/C(=C/C=C/c2ccccc2)NC(=O)c2ccccc2)cc1	–	–	–	–	–	·	·
CCOC(=O)[C@]12CCCC=C1N(Cc1ccc(OC)cc1)C(=O)[C@@H]2CC(=O)NCc1ccc(OC)c(OC)c1	·	–	·	·	·	·	·
N#CCC[C@H]1CC[C@]2(CCCN(C(=O)c3ccco3)C2)O1	·	–	·	·	·	·	·
CC(=O)NS(=O)(=O)c1ccc(NC(=O)/C=C/c2cn(-c3ccccc3)nc2-c2ccccc2)cc1	–	87.4	–	–	–	86.4	66.4
CCOC(=O)c1ccc(NC(=S)N2CCC(O)CC2)cc1	–	–	–	–	–	·	·
N#Cc1c(Cl)nc(N/N=C/c2ccccc2)c(Cl)c1Cl	–	45	–	–	–	–	–
Cc1ccc(S(=O)(=O)N2[C@@H](c3cccc(Cl)c3)C(C(=O)O)=CC[C@H]2c2ccc(C(C)C)cc2)cc1	–	85	–	·	–	80	45
COC(=O)Cn1c(=O)c2c(n(Cc3ccccc3)c1=O)N/C(=C/c1ccc(OC)cc1)C2=O	–	74.6	–	–	–	79.3	33.7	DNA CAG DR=4.02
Cc1ccc(-c2nnc(Nc3ccc(O)cc3)c3ccccc23)cc1S(=O)(=O)NCCO	–	–	·	–	–	·	·
CC1(C)CC(=O)C=C(Nc2ccccc2NC(=O)c2cc(F)cc(F)c2)C1	·	–	·	·	·	·	·
O=C(O)/C(=C\c1cccc(O)c1)c1ccc(S(=O)(=O)N2CCCC2)s1	–	–	·	·	–	·	·
COc1ccc(-n2c(SCC(=O)Nc3ccc(S(=O)(=O)Nc4nccs4)cc3)nnc2-c2cccs2)cc1	·	73	·	·	·	72	33	DNA CAG DR=–
CS(=O)(=O)c1ccc2nc(NC(=O)c3ccc(NS(=O)(=O)c4cccc([N+](=O)[O-])c4)cc3)sc2c1	–	72.5	–	–	–	70.1	31.3	DNA CAG DR=9.38
CCNc1nc2[nH]c(=O)c3c(c2s1)OC(N)=C(C#N)C3c1ccc(C)cc1 (stereo not drawn)	–	52.6	–	–	–	–	13.6
Cc1ccc(S(=O)(=O)CCC(=O)NCCc2ccccc2)cc1	–	–	–	–	–	·	·
O=[N+]([O-])c1ccc(N/N=C/c2ccc(O)c(O)c2O)c(S(=O)(=O)N2CCOCC2)c1	–	69	·	–	–	84	52
CN(c1cccnc1)c1ccc(NC(=O)Cc2c[nH]c3ccccc23)cc1-c1cccnc1F	–	–	·	·	–	·	·
O=C(Nc1ccc(C(=O)O)cc1)/C(=C\c1ccc2c(c1)OCO2)NC(=O)c1ccc(Br)cc1	–	39	–	–	–	–	8.0
Nc1c(Br)cc(Br)c2c1C(=O)c1c(cccc1S(=O)(=O)O)C2=O	–	43	·	·	–	48	13
Cc1ccc(NS(=O)(=O)c2ccc(Cl)c(C(=O)Nc3ccccc3-c3nc4ccccc4[nH]3)c2)cc1C	–	47.0	–	–	–	41.7	24.5
OC[C@H]1CC[C@@H]2O[C@H](CCc3ccc(-c4ccc(F)cc4)cc3)[C@H](n3cc(C4CC4)nn3)C[C@@H]2O1	·	–	·	·	·	·	·
CCCCc1nc2sc3c(SCCN(C)C)ncnc3c2c2c1CCC2	–	–	–	–	–	·	·
CCSc1nnc(NC(=O)Nc2cccc(C)c2)s1	–	56	–	–	–	–	17
SMILES	TAAR1 antagonist	rCAG RNA binder	HCV core dimer	NS3 helicase inh	TAAR1 agonist	rCAG binder conf	DNA CAG counter	others
CCc1nnc(NS(=O)(=O)c2ccc(N/C=C\C(=O)c3ccc(C)cc3)cc2)s1	–	55	–	–	–	72	39
Clc1ccc(CSc2nnc(-c3cccs3)o2)cc1Cl	·	–	·	·	·	·	·
CC1(C(=O)NS(=O)(=O)c2ccc(Cl)cc2)CCN1C(=O)Cc1ccccc1 (stereo not drawn)	–	–	·	·	–	·	·
COC(=O)[C@]12C[C@H](CC(=O)NCc3ccc(C)o3)C(=O)N(Cc3ccc(Cl)cc3Cl)C1=C[C@H](C(C)(C)C)O[C@@H]2C	·	–	·	·	·	·	·
CCC(Sc1nc(-c2cccc(OC)c2)c(C#N)c(=O)[nH]1)C(=O)Nc1nnc(C(C)C)s1 (stereo not drawn)	–	75	–	–	–	75	38
C#CCN(C[C@H]1[C@H](OC(=O)NCc2ccco2)[C@H](OC(=O)NCc2ccco2)C[C@@H](C(=O)OC)[C@H]1C(=O)OC)S(=O)(=O)c1ccc(C)cc1	–	–	·	·	–	·	·
Cc1ccccc1CNC(=O)/C=C\C(=O)O	–	–	–	–	–	·	·
O=C(O)c1ccccc1NC(=O)c1cc(-c2ccccc2)nc2ccccc12	–	56	–	–	–	62	22
Cc1ccc(-n2c(SCC(=O)C(C)(C)C)nnc2-c2cccc(C)c2)cc1	·	–	·	·	·	·	·
N#Cc1nc(-c2cccs2)oc1NCc1ccccc1	–	–	–	–	–	·	·
Cc1cc(NC(=O)Cc2cccs2)no1	–	39.9	–	–	–	35.0	23.0
O=C1C[C@@H](c2ccccc2)N=C2N(CC3CC3)C/C(=C/c3ccccc3)N12	·	–	·	·	·	·	·
O=C(O)C1=CC[C@@H](c2ccc(Cl)cc2)N(S(=O)(=O)c2ccc(Cl)cc2)[C@H]1c1ccc(Br)cc1	52	85	·	·	–	88	58
O=C(O)c1ccc(NS(=O)(=O)c2cccc(C(=O)Nc3ccc(Br)cc3)c2)cc1	–	–	–	–	–	·	·
COC(=O)C1CN(Cc2cn(CCC3OCCO3)nn2)CCS(=O)(=O)N1Cc1ccc(C)cc1 (stereo not drawn)	·	–	·	·	·	·	·
CC1CCN(c2ccc(C(=O)O)cc2NS(=O)(=O)c2cccc3cccnc23)CC1	·	36	·	·	·	–	7.2
Cc1cc(C(c2ccc(C)o2)c2ccc(C)o2)c(O)c([N+](=O)[O-])c1	–	54	–	–	–	–	8.5
COc1cc(OC)cc(C(=O)Nc2ccc(S(=O)(=O)Nc3cnc4ccccc4n3)cc2)c1	–	64.1	–	·	–	58.7	15.2
O=C(O)c1cc(S(=O)(=O)Nc2ccc(OCc3ccccc3)cc2)ccc1Br	–	45	–	–	–	–	7.5
CC(=O)N1CCCN(C(=O)Cn2cnc3ccccc3c2=O)CC1	·	–	·	·	·	·	·
CC(C)CCNc1nc2ccccc2nc1NS(=O)(=O)c1cccs1	–	55.8	–	–	–	–	5.5
